Compound activity (PubChem)
TRPC6 inhibitor: blocks the mouse TRPC6 cation channel. HEK293-TRPC6, membrane potential dye, ACh-evoked depolarization; active compounds read low. AID 2553. B-score at 10 µM. 1.1% of 310,000 active;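 active = B-score under library mean minus 3 SD, initial fluorescence not abnormally high, positive integrated signal ratio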;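 note: B-score derived from integrated fluorescence ratio over the kinetic read; more negative B-score means stronger inhibition of depolarization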
TRPC4 agonist: activators of mouse TRPC4 channel. B-score at 10 µM. Q9QUQ5. 0.49% of 310,000 active. HEK293 TRPC4beta/mu-opioid, Fluo4 calcium fluorescence; active compounds read high;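 active = B-score above 5 SD of library B-scores, and initial fluorescence ratio not above library mean plus 5 SD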;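 note: positive B-score marks a calcium rise read as TRPC4 activation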
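Assay system: HEK293 cells stably co-expressing mouse TRPC4beta and mu-opioid receptor / Timing: Fluo4 dye loading 45 min at room temperature, 110 s recording / Signal: Fluo4 calcium-sensitive dye fluorescence, kinetic, 1 Hz baseline / Read-out: integrated baseline-normalised fluorescence ratio, converted to per-well B score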
TRPC4 inh: inhibitors of mouse TRPC4 channel; Q9QUQ5; HEK293 TRPC4beta/mu-opioid, DAMGO-evoked Fluo4 calcium flux; active compounds read low; B-score at 10 µM; 0.39% of 300,000 active;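 active = B-score over 3 SD under the library average, no early fluorescence shift, positive overall ratio signal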
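Signal: kinetic Fluo4 fluorescence imaging of calcium influx. Material: stable TRPC4beta/mu-opioid receptor HEK293 cells. Probe or stimulus: DAMGO in two steps, submaximal then maximal.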
TRPC4 PAM: TRPC4 (mouse) allosteric potentiation; HEK293 TRPC4beta/mu-opioid, DAMGO EC20, Fluo-4 Ca2+ flux; active compounds read high; B-score at 10 µM; 0.42% of 310,000 active; AID 2227;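 active = B-score of calcium response area above 5 SD of library B-scores, with initial fluorescence ratio within 5 SD of library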;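 note: B-score of integrated fluorescence ratio over time as area under calcium response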
TRPC6 activator: activates the mouse TRPC6 cation channel; Q61143; HEK293-TRPC6 membrane potential dye fluorescence; active compounds read high; B-score at 10 µM; 0.13% of 310,000 active; AID 2550;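 active = B-score of the integrated fluorescence ratio above library mean plus 3 SD, and starting fluorescence ratio within library mean plus 5 SD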;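 note: higher score means more depolarization so channel activation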
HEK293 MPD ctr: counter-screen for TRPC6 modulators: effect in parental HEK293 cells; membrane potential signal change, % at 10 µM; 51% of 2,400 active; membrane potential dye fluorescence; AID 488924; shares compounds with TRPC6 inhibitor;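 active = membrane potential signal moves up or down beyond 5 SD from buffer-only wells, on both duplicate plates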
HEK293 MPD ctr 2: parental HEK293 nonspecific activity of TRPC6 modulators, second screen; shares compounds with TRPC6 inhibitor; membrane potential dye fluorescence; after compound, maximal acetylcholine stimulation; inhibition, % at 10 µM; 14% of 2,400 active;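 active = membrane potential signal drops by more than 5 SD from the mean control signal, in both duplicate plates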;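 note: plate controls were acetylcholine ECmax control wells for no effect and buffer only wells for full effect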
TRPC4 ctr mod: mouse TRPC4 off-target activity of TRPC6 modulators; shares compounds with TRPC6 inhibitor; HEK293 TRPC4/mu-opioid, membrane potential fluorescence; percent change from control (negative = decrease, positive = increase), % at 10 µM; 69% of 2,400 active; AID 488927;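 active = membrane potential signal moved up or down beyond 5 SD of buffer control wells, in both duplicate plates, actives on both sides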;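 note: plate controls were assay buffer wells for no effect and DAMGO maximal-effect wells for full effect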
TRPC4 ctr inh 2: second check of whether TRPC6 modulators also affect mouse TRPC4. shares compounds with TRPC6 inhibitor. inhibition, % at 10 µM. AID 488928. HEK293 TRPC4/mu-opioid, membrane potential dye fluorescence; stimulated with maximal-effect DAMGO. 55% of 2,400 active;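 active = drop in membrane potential signal beyond 5 SD of the control wells in both duplicate plates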;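 note: TRPC4 counter screen for TRPC6 hits run under conditions tuned for TRPC6 not TRPC4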
TRPC6 block conf: confirmation of mouse TRPC6 inhibitors. shares compounds with TRPC6 inhibitor. HEK293-TRPC6, membrane potential dye, ACh-evoked depolarization. inhibition, % at 10 µM. 43% of 3,300 active. AID 488960;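 active = fluorescence ratio falls more than 5 SD below the full-stimulation control mean, in both duplicate runs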;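 note: integrated fluorescence ratio of peak minus minimum over baseline after agonist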
TRPC6 act confirm: mouse TRPC6 activator confirmation; shares compounds with TRPC6 inhibitor; HEK293-TRPC6 membrane potential dye fluorescence, FDSS; activation, % at 10 µM; 11% of 2,800 active; AID 488961;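 active = ratio signal rise beyond 5 SD above unstimulated control wells' mean, seen in both duplicate runs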;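 note: plate controls were buffer EC0 wells for no effect and acetylcholine ECmax response for full effect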
Starred values were filed as active, the others as inactive. Hits are enriched below; roughly 2.3% of the tested compounds scored in any of these assays.

Screening Clc1ccc(Nc2ccccc2)nn1 returned TRPC6 inhibitor inactive, TRPC4 agonist inactive, TRPC4 inh inactive, TRPC4 PAM inactive and TRPC6 activator inactive.
`COC(=O)Cn1c2ccc(Cl)cc2c2nc(C)sc21` gave TRPC6 inhibitor inactive, TRPC4 agonist inactive, TRPC4 inh inactive, TRPC4 PAM inactive and TRPC6 activator inactive.
For O=C(COc1ccc(F)cc1Cl)Nc1ccccc1C(=O)N1CCCCC1 the results were TRPC6 inhibitor inactive, TRPC4 agonist inactive, TRPC4 inh inactive, TRPC4 PAM inactive and TRPC6 activator inactive.
Screening CC(Nc1nc(N2CCN(S(C)(=O)=O)CC2)nc2ccccc12)c1ccccc1 (stereo not drawn) returned TRPC6 inhibitor -6.05*, TRPC4 agonist inactive, TRPC4 inh inactive, TRPC4 PAM inactive, TRPC6 activator inactive, HEK293 MPD ctr -158.0%*, HEK293 MPD ctr 2 inactive, TRPC4 ctr mod -26.5%*, TRPC4 ctr inh 2 52.0%*, TRPC6 block conf inactive and TRPC6 act confirm inactive.
For CCCCCc1cc(=O)oc2c(C(CCN3CCCC(C)C3)c3ccc(N(C)C)cc3)c(OC)cc(OC)c12 (stereo not drawn) the results were TRPC6 inhibitor inactive, TRPC4 agonist inactive, TRPC4 inh inactive, TRPC4 PAM inactive and TRPC6 activator inactive.
For CC(C)C[C@H](NC(=O)c1[nH]cnc1C(=O)N[C@@H](C)C(=O)OCc1ccccc1)C(=O)OC(C)(C)C the results were TRPC6 inhibitor -5.78*, TRPC4 agonist inactive, TRPC4 inh inactive, TRPC4 PAM inactive, TRPC6 activator inactive, HEK293 MPD ctr inactive, HEK293 MPD ctr 2 inactive, TRPC4 ctr mod inactive, TRPC4 ctr inh 2 inactive, TRPC6 block conf inactive and TRPC6 act confirm inactive.
Screening COc1ccc(Sc2nc(-c3ccccn3)ncc2OC)cc1 returned TRPC6 inhibitor -6.1*, TRPC4 agonist inactive, TRPC4 inh inactive, TRPC4 PAM inactive, TRPC6 activator inactive, HEK293 MPD ctr -99.0%*, HEK293 MPD ctr 2 inactive, TRPC4 ctr mod -15.0%*, TRPC4 ctr inh 2 inactive, TRPC6 block conf inactive and TRPC6 act confirm inactive.
CCCc1nc2c(C)cc(C)cc2c(N)c1CC was read as TRPC6 inhibitor -5.99*, TRPC4 agonist inactive, TRPC4 inh inactive, TRPC4 PAM inactive, TRPC6 activator inactive, HEK293 MPD ctr -94.0%*, HEK293 MPD ctr 2 inactive, TRPC4 ctr mod -18.5%*, TRPC4 ctr inh 2 60.5%*, TRPC6 block conf inactive and TRPC6 act confirm inactive.
For CCCNCC(O)Cn1c2ccccc2n2c(=O)cc(C)c(C#N)c12 (stereo not drawn) the results were TRPC6 inhibitor inactive, TRPC4 agonist inactive, TRPC4 inh inactive, TRPC4 PAM inactive and TRPC6 activator inactive.
Screening CCC(=O)N1CCc2cc(Br)cc(S(=O)(=O)N3CCCC(C(=O)NC(C)(C)C)C3)c21 (stereo not drawn) returned TRPC6 inhibitor inactive, TRPC4 agonist inactive, TRPC4 inh inactive, TRPC4 PAM inactive and TRPC6 activator inactive.
